Columns and labels:
NCI-H460 = test: Inhibition of human NCI-H460 (human lung large cell carcinoma, MDR negative) cell growth; format: functional, cell-based
How it was run: (§1)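 Sulforhodamine B assay following the NCI protocol. HCT-15 and NCI-H460 cells were exposed to final concentrations of 10^-11 to 10^-4 M and grown for 48 h at 37 °C in 5% CO2. […] Cells were TCA-fixed and stained, dye was solubilized in Tris, and absorbance was read. IC50 came from nonlinear regression as the geometric mean of at least two independent runs.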

HCT-15 = test: Inhibition of human HCT-15 (human colon adenocarcinoma, MDR positive) cell growth; format: functional, cell-based; how it was run: as §1
[1] = Maximum concentration of compound present in plasma measured; format: ADME, organism-based
How it was run: (§2)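 Two animals were used in each dosing group, each given 5 mg/kg either orally or iv. Plasma Cmax, oral AUC and bioavailability are the average of the two animals.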

[2] = Bioavailability; format: ADME, organism-based; settings: eutheria, in vivo; how it was run: as §2
[3] = The oral Area under the plasma concentration curve(AUC) measured;when administered perorally; format: ADME; how it was run: as §2
[4] = Oral bioavailability in monkey; format: ADME, organism-based; settings: primates, in vivo; how it was run: as §2
[5] = Oral bioavailability in mouse; format: ADME, organism-based; settings: in vivo; how it was run: as §2
Tubulin beta chain = Tubulin beta chain (Bos taurus, UniProt Q6B856); test: Concentration needed to inhibit tubulin polymerization by 50%; format: functional
Sequence of Tubulin beta chain (Q6B856 whole entry): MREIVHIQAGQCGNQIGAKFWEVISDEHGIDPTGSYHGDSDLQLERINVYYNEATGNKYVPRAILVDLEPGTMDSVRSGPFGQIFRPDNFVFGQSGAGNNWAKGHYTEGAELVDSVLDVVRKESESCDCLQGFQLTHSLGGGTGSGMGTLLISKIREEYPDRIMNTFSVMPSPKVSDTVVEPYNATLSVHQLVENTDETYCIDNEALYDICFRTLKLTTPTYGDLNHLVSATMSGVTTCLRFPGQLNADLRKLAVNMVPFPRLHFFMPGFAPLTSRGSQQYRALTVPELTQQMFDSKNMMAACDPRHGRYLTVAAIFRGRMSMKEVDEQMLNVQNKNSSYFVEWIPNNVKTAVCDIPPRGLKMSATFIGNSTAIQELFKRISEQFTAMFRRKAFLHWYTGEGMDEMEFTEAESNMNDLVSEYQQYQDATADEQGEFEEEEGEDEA
How it was run: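 Microtubule protein was purified from bovine brain, or purified tubulin in glycerol was used. Tubulin, buffer and GTP were prechilled to 4 °C, then added to wells containing drug or solvent. Polymerization ran at 37 °C, with light scattering followed at 340 nm for 30 min. The degree of polymerization was taken from the AUC of the profile. IC50 came from nonlinear regression as the geometric mean of at least two independent runs.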

[6] = Oral bioavailability in dog; format: ADME, organism-based, Canis lupus familiaris; settings: in vivo; how it was run: as §2
[7] = The oral Area under the plasma concentration curve(AUC) measured;when administered as perorally; format: ADME; how it was run: as §2

## COc1cc(-n2cncc2-c2ccc(N)cc2)cc(OC)c1OC
NCI-H460
  IC50: 8.55 µM
HCT-15
  IC50: 7.26 µM

## COc1cc(-c2ncn(C)c2-c2cc(Cl)c3c(ccn3C)c2)cc(OC)c1OC
[1]
  Cmax: 130 ng/mL
NCI-H460
  IC50: 0.012 µM
HCT-15
  IC50: 0.012 µM
[2]
  bioavailability: 10.2%
[3]
  AUC: 220 ng·h/mL

## COc1ccc(-c2ccnn2-c2cc(OC)c(OC)c(OC)c2)cc1N
NCI-H460
  IC50: 0.033 µM
HCT-15
  IC50: 0.028 µM

## COc1cc(-c2ncn(C)c2-c2ccc3ccn(C)c3c2)cc(OC)c1OC
[4]
  bioavailability: 12.5%
[5]
  bioavailability: 24.2%
[1]
  Cmax: 169 ng/mL
Tubulin beta chain
  IC50: 2 µM
NCI-H460
  IC50: 0.032 µM
HCT-15
  IC50: 0.02 µM
[6]
  bioavailability: 44.5%
[2]
  bioavailability: 32%
[3]
  AUC: 461 ng·h/mL

## COc1cc(-c2[nH]cnc2-c2ccc3ccn(C)c3c2)cc(OC)c1OC
[1]
  Cmax: < 10 ng/mL
Tubulin beta chain
  IC50: 1.1 µM
NCI-H460
  IC50: 0.0018 µM
HCT-15
  IC50: 0.0017 µM
[2]
  bioavailability: 0.31%
[3]
  AUC: 14.2 ng·h/mL

## COc1cc(-c2ncn(C)c2-c2cc(F)c3c(ccn3C)c2)cc(OC)c1OC
[1]
  Cmax: 209 ng/mL
NCI-H460
  IC50: 0.023 µM
HCT-15
  IC50: 0.027 µM
[2]
  bioavailability: 12.3%
[3]
  AUC: 340 ng·h/mL

## COc1cc(-c2ncoc2-c2ccc(N(C)C)cc2)cc(OC)c1OC
Tubulin beta chain
  IC50: 0.87 µM
NCI-H460
  IC50: 0.041 µM
HCT-15
  IC50: 0.018 µM

## COc1cc(-c2[nH]cnc2-c2ccc(N(C)C)cc2)cc(OC)c1OC
[1]
  Cmax: 15.1 ng/mL
Tubulin beta chain
  IC50: 3.7 µM
NCI-H460
  IC50: 0.002 µM
HCT-15
  IC50: 0.0044 µM
[2]
  bioavailability: 1.3%
[3]
  AUC: 16.2 ng·h/mL

## COc1ccc(-c2[nH]cnc2-c2cc(OC)c(OC)c(OC)c2)cc1
Tubulin beta chain
  IC50: 2.8 µM
NCI-H460
  IC50: 0.0072 µM
HCT-15
  IC50: 0.0078 µM

## COc1cc(-c2cncn2-c2ccc(N(C)C)cc2)cc(OC)c1OC
[1]
  Cmax: < 10 ng/mL
Tubulin beta chain
  IC50: 130 µM
NCI-H460
  IC50: 0.589 µM
HCT-15
  IC50: 0.333 µM
[2]
  bioavailability: 0.01%

## COc1ccc(-c2[nH]cnc2-c2cc(OC)c(OC)c(OC)c2)cc1F
NCI-H460
  IC50: 0.0038 µM
HCT-15
  IC50: 0.0038 µM

## COc1cc(-n2cncc2-c2ccc(N(C)C)cc2)cc(OC)c1OC
Tubulin beta chain
  IC50: 23 µM
NCI-H460
  IC50: 0.079 µM
HCT-15
  IC50: 0.036 µM

## COc1cc(-c2ncoc2-c2ccc3c(ccn3C)c2)cc(OC)c1OC
Tubulin beta chain
  IC50: 0.79 µM
NCI-H460
  IC50: 0.012 µM
HCT-15
  IC50: 0.0074 µM

## COc1ccc(-c2ncoc2-c2cc(OC)c3c(c2)OCO3)cc1N
NCI-H460
  IC50: 0.053 µM
HCT-15
  IC50: 0.076 µM

## COc1ccc(-c2[nH]cnc2-c2cc(OC)c(OC)c(OC)c2)cc1O
Tubulin beta chain
  IC50: 0.73 µM
NCI-H460
  IC50: 0.011 µM
HCT-15
  IC50: 0.01 µM

## COc1cc(-c2[nH]c(-c3ccoc3)nc2-c2ccc(N(C)C)cc2)cc(OC)c1OC
NCI-H460
  IC50: 0.19 µM
HCT-15
  IC50: 0.067 µM

## COc1cc(-n2cncc2-c2ccc3c(c2)CCN3C)cc(OC)c1OC
Tubulin beta chain
  IC50: 48 µM
NCI-H460
  IC50: 0.15 µM
HCT-15
  IC50: 0.058 µM

## COc1ccc(-c2ocnc2-c2cc(OC)c(OC)c(OC)c2)cc1O
Tubulin beta chain
  IC50: 0.98 µM
NCI-H460
  IC50: 0.0023 µM
HCT-15
  IC50: 0.0022 µM

## COc1ccc(-c2cncn2-c2cc(OC)c(OC)c(OC)c2)cc1N
Tubulin beta chain
  IC50: 7.7 µM
NCI-H460
  IC50: 0.063 µM
HCT-15
  IC50: 0.069 µM

## COc1ccc(-c2ncn(C)c2-c2cc(OC)c(OC)c(OC)c2)cc1N
[1]
  Cmax: 623 ng/mL
NCI-H460
  IC50: 0.034 µM
HCT-15
  IC50: 0.079 µM
[2]
  bioavailability: 29.9%
[3]
  AUC: 1500 ng·h/mL

## COc1ccc(-c2[nH]cnc2-c2cc(OC)c(OC)c(OC)c2)cc1N
[1]
  Cmax: < 74 ng/mL
Tubulin beta chain
  IC50: 0.68 µM
NCI-H460
  IC50: 0.0085 µM
HCT-15
  IC50: 0.0081 µM
[2]
  bioavailability: 45%
[3]
  AUC: < 218 ng·h/mL

## COc1ccc(-c2ncoc2-c2cc(OC)c(OC)c(OC)c2)cc1N
NCI-H460
  IC50: 0.011 µM
HCT-15
  IC50: 0.0072 µM
[2]
  bioavailability: 0%

## COc1ccc(-c2ocnc2-c2cc(OC)c(OC)c(OC)c2)cc1N
[1]
  Cmax: 22 ng/mL
[7]
  AUC: 12 ng·h/mL
Tubulin beta chain
  IC50: 0.92 µM
NCI-H460
  IC50: 0.0092 µM
HCT-15
  IC50: 0.011 µM
[2]
  bioavailability: 0.5%

## COc1ccc(-c2cncn2-c2cc(OC)c(OC)c(OC)c2)cc1O
Tubulin beta chain
  IC50: 7.6 µM
NCI-H460
  IC50: 0.061 µM
HCT-15
  IC50: 0.089 µM

## COc1ccc(-c2c(-c3cc(OC)c(OC)c(OC)c3)ncn2C)cc1N
[4]
  bioavailability: 91.2%
[5]
  bioavailability: 89.7%
[1]
  Cmax: 3860 ng/mL
Tubulin beta chain
  IC50: 31 µM
NCI-H460
  IC50: 0.17 µM
HCT-15
  IC50: 0.22 µM
[6]
  bioavailability: 45.8%
[2]
  bioavailability: 82.3%
[3]
  AUC: 10800 ng·h/mL

## COc1ccc(-c2nc(C)oc2-c2cc(OC)c(OC)c(OC)c2)cc1O
NCI-H460
  IC50: 0.035 µM
HCT-15
  IC50: 0.015 µM

## COc1cc(-c2nccnc2-c2ccc(N(C)C)cc2)cc(OC)c1OC
NCI-H460
  IC50: 0.707 µM
HCT-15
  IC50: 0.303 µM

## COc1cc(-n2ccnc2-c2ccc(N(C)C)cc2)cc(OC)c1OC
Tubulin beta chain
  IC50: 35 µM
NCI-H460
  IC50: 0.27 µM
HCT-15
  IC50: 0.08 µM

## COc1cc(-n2cncc2-c2ccc3c(ccn3C)c2)cc(OC)c1OC
Tubulin beta chain
  IC50: 1.8 µM
NCI-H460
  IC50: 0.019 µM
HCT-15
  IC50: 0.014 µM

## COc1cc(-n2cncc2-c2ccc3[nH]ccc3c2)cc(OC)c1OC
Tubulin beta chain
  IC50: 71 µM
NCI-H460
  IC50: 0.54 µM
HCT-15
  IC50: 0.35 µM

## COc1cc(-c2c(-c3ccc4c(ccn4C)c3)ncn2C)cc(OC)c1OC
[1]
  Cmax: 70 ng/mL
NCI-H460
  IC50: 0.051 µM
HCT-15
  IC50: 0.027 µM
[2]
  bioavailability: 2.5%
[3]
  AUC: 112 ng·h/mL

Reference: ChEMBL document CHEMBL1135921, “Potent, orally active heterocycle-based combretastatin A-4 analogues: synthesis, structure-activity relationship, pharmacokinetics, and in vivo antitumor activity evaluation” (J Med Chem, 2002)
